Ends that are not written are not given here.
Tests used:
LN229 cells [1] = assay: Colony formation assay; assay type: cell-based, human; settings: Figure 6e; for Colony numbers: drug alone, soft agar, 2 weeks
In short: (§1)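 Soft-agar assay: 50 000 cells per well in 0.4% agar with 10% FBS in DMEM, plated over a 0.6% agar base, with test peptide, drug or vehicle. Combinations used various doses of the test peptide with TMZ or BCNU. Cells grew 2 weeks at 37 °C. Colonies were stained with MTT, counted and normalized to vehicle (%). Mean±s.d.; Student's t-test.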

PIKE-A/Akt interaction [2] = target: T1, PIKE-A/Akt interaction (Homo sapiens, UniProt P31749+Q99490); assay type: binding
T1 sequence (Q99490 1-836 isoform Q99490-2): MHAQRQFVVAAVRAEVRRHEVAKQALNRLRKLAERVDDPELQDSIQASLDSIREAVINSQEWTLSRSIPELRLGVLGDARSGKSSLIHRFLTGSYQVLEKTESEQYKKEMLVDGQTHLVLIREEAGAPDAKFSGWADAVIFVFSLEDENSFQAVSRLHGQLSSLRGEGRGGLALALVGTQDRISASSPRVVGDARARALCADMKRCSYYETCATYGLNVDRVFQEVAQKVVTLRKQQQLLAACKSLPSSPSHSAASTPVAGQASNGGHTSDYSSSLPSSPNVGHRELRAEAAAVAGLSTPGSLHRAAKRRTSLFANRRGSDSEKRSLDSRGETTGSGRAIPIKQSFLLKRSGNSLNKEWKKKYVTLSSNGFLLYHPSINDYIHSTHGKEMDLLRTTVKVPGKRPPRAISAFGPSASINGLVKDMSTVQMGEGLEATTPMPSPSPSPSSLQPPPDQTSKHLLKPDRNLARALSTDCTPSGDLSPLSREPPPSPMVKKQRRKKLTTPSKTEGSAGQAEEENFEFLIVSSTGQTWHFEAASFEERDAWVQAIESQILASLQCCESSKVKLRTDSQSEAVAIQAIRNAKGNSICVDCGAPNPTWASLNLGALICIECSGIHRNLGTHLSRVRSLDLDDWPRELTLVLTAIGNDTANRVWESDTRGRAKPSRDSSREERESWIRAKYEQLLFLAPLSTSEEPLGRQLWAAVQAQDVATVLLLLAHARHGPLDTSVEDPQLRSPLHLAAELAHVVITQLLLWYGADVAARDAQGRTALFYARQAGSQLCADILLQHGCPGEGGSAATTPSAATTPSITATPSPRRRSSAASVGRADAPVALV
T1 sequence (P31749 whole entry): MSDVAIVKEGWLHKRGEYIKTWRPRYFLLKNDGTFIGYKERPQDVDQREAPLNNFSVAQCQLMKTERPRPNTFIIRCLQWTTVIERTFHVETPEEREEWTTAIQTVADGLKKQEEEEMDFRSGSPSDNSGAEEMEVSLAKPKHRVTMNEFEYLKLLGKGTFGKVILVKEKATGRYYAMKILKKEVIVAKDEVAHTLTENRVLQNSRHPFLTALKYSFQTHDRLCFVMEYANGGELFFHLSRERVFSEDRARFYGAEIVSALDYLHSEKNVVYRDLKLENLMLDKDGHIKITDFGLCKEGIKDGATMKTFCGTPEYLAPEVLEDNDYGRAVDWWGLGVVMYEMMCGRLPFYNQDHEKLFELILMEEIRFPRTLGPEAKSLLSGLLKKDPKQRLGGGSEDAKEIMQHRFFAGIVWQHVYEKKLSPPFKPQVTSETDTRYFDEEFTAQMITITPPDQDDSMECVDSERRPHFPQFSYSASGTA
In short: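 HEK293 cells were co-transfected with GST-PIKE-A and HA-Akt. After 40 h, lysates were collected and GST-PIKE-A was pulled down on glutathione beads in the presence of test peptides. Bound HA-Akt was detected by anti-HA immunoblot. GST-PIKE-A was verified with anti-GST-HRP.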

LN-Z308 cells [3] = assay: Cell migration, wound-healing assay; assay type: cell-based, human; settings: synthetic peptide 50 μM, 10 h, Figure 6b
In short: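 LN-Z308 monolayers were grown to confluence in six-well plates and scratched with a pipette tip, then washed to remove nonadherent cells. Medium containing test peptides (50 μM) or DMSO was added at 0 h, and cells were incubated 10 h. Wound area was imaged by light microscopy. % wound healed = 100-[(final area/initial area) × 100%]. Mean±s.d. of three or four independent experiments; Student's t-test.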

LN-Z308 cells [4] = assay: Cell viability assay; assay type: cell-based, human
In short: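 Cells (5 × 10^3/well) grown in DMEM/10% FBS were seeded in 96-well plates. Next day, medium was replaced with fresh medium containing test peptides (50 μM) or vehicle, for 16 h at 37 °C. For combinations, cells got various concentrations of the test peptide with TMZ (25 μM) or BCNU (50 μM). Viability was read by MTT. Mean±s.d., 3–4 independent experiments; Student's t-test.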

LN-Z308 cells [5] = assay: Colony formation assay; assay type: cell-based, human; settings: for Colony numbers: drug alone, soft agar, 2 weeks
In short: as §1

LN-Z308 cells [6] = assay: Transwell; assay type: cell-based, human; settings: synthetic peptide 50 μM, 16 h, Figure 6c
In short: (§2)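 Cells (1 × 10^5/well) were seeded in six-well plates and treated with test peptides (50 μM) for 16 h. Invasion through Matrigel was measured in a transwell system (8 μm pore polycarbonate membrane). Mean±s.d. of 3–4 independent experiments; Student's t-test.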

[7] = system: PIKE-A/Akt interaction in HEK293 cells; assay: GST pull-down from co-transfected HEK293 cells treated with synthetic peptides; assay type: cell-based; settings: sp2 50 μM, Figure 5f
In short: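 HEK293 cells were co-transfected with GST-PIKE-A and HA-Akt, then treated with 50 μM test peptide in culture medium for various times up to 24 h. GST-PIKE-A was pulled down on glutathione beads, and associated HA-Akt was detected by anti-HA immunoblot.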

PIKE-A/Akt interaction [8] = target: T1, PIKE-A/Akt interaction; assay: In vitro binding assay, GST-PIKE-A; settings: short synthetic peptides; Figure 5b
In short: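 Purified recombinant GST-PIKE-A (a.a. 1–356) was bound to glutathione beads and incubated, with test peptides, with lysates of HEK293 cells transfected with HA-Akt, 3 h at 4 °C. Bead-bound proteins were run on 10% SDS-PAGE and immunoblotted with anti-HA. GST proteins were verified by Coomassie staining.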

LN229 cells [9] = assay: Cell viability assay; assay type: cell-based, human
[10] = system: Akt signaling in LN-Z308 cells; assay: Immunoblotting of Akt phosphorylation and downstream signaling; assay type: cell-based, human; settings: peptide-treated cell lysates, dose-dependent, immunoblot, Figure 7b
LN229 cells [11] = assay: Transwell; assay type: cell-based, human; settings: synthetic peptide 50 μM, 16 h, Figure 6c
In short: as §2

PIKE-A/Akt interaction [12] = target: T1, PIKE-A/Akt interaction; assay: ELISA-based protein interaction assay; assay type: binding; settings: peptide 10 μM; Figure 5c
[13] = sp2 various concentrations + TMZ 25 μM, 16 h, Figure 6d
[14] = synthetic peptide 50 μM, 16 h, Figure 6a
[15] = various concentrations of sp2, 16 h, Figure 6d

Question: Which results are given for PELRLGVL [sp2]?
Answer: Colony formation inhibitory effect of TMZ and BCNU on co-treatment with sp2 (LN229 cells [1]; sp2 + TMZ or BCNU): additive trend also applied; Inhibitory effect on the PIKE-A/Akt interaction, GST pull-down (PIKE-A/Akt interaction [2]; GST pull-down as in Figure 2, Figure 5e): inhibited the binding; Cell migration (LN-Z308 cells [3]): strongly inhibits; Cell viability (MTT), co-treatment of sp2 with TMZ (LN-Z308 cells [4]; [13]): additive effect; Cell viability (MTT) (LN-Z308 cells [4]; [14]): selectively decreased LN-Z308 cell viability; Cell viability (MTT), sp2 alone (LN-Z308 cells [4]; [15]): suppressive activity of sp2 on LN-Z308 cell viability, which occurred in a dose-dependent manner; Colony formation inhibitory effect of TMZ and BCNU on co-treatment with sp2 (LN-Z308 cells [5]; 50 μM sp2 + TMZ or BCNU, Figure 6e): substantially increased; Colony formation, sp2 (LN-Z308 cells [5]; summary statement of Figure 6): strongly inhibits; Invasive activity (LN-Z308 cells [6]): strongly inhibited the invasive activity; Inhibition of PIKE-A binding to Akt at 24 h ([7]; 24 h in cell culture medium): lost its suppressive activity; Time at which inhibition of PIKE-A binding to Akt was seen ([7]; time course): 4 h; Time of peak inhibition of PIKE-A binding to Akt ([7]; time course): 16 h; Interaction between a fragment of PIKE-A (1–356 a.a.) and Akt (PIKE-A/Akt interaction [8]): decreased the interaction; Cell viability (MTT), co-treatment of sp2 with TMZ (LN229 cells [9]; [13]): inhibitory trend was similar; Cell viability (MTT) (LN229 cells [9]; [14]): not in LN229 cells; Cell viability (MTT), sp2 alone (LN229 cells [9]; [15]): not as evident as in LN-Z308 cells; Akt T308 and S473 phosphorylation [10]: diminished; Invasive activity (LN229 cells [11]): strongly inhibited the invasive activity

Question: With LKKDPK [sp9] as the molecule, how does the “Interaction between a fragment of PIKE-A (1–356 a.a.) and Akt” value (PIKE-A/Akt interaction [8]) read?
Answer: decreased the interaction

Question: What does the source list for DARSG [sp4]?
Answer: Disruption of the interaction between PIKE-A and Akt (ELISA, RLU) (PIKE-A/Akt interaction [12]): failed to block the PIKE-A/Akt interaction; Cell viability (MTT) (LN-Z308 cells [4]; [14]): no effect; Invasive activity (LN-Z308 cells [6]): did not significantly affect; Interaction between a fragment of PIKE-A (1–356 a.a.) and Akt (PIKE-A/Akt interaction [8]): decreased the interaction; Akt T308 and S473 phosphorylation [10]: no effect on Akt phosphorylation; Invasive activity (LN229 cells [11]): did not significantly affect

Question: How did the Colony numbers (LN229 cells [1]) turn out when O=NN(CCCl)C(=O)NCCCl [BCNU, Carmustine, reference compound] was run?
Answer: decreased the colony numbers

Question: What about the Colony numbers (LN-Z308 cells [5]; Figure 6e) of the same molecule?
Answer: decreased the colony numbers

Question: What about the “Cell viability (MTT)” value (LN229 cells [9]; BCNU 50 μM, 24 h, after 40 h plasmid transfection, Figure 4c) of the same molecule?
Answer: reduced cell viability regardless of peptide transfection

Question: How did the Colony numbers (LN229 cells [1]) turn out when Cn1nnc2c(C(N)=O)ncn2c1=O [TMZ, temozolomide, reference compound] was run?
Answer: decreased the colony numbers

Question: And the “Cell viability (MTT)” value (LN-Z308 cells [4]; TMZ 25 μM, 16 h, Figure 6d)?
Answer: potently decreased

Question: And the Colony numbers (LN-Z308 cells [5]; Figure 6e)?
Answer: decreased the colony numbers

Question: And the “Cell viability (MTT)” value (LN229 cells [9]; TMZ 25 μM, 16 h, Figure 6d)?
Answer: potently decreased

Question: And the “Cell viability (MTT)” value (LN229 cells [9]; TMZ 25 μM, 24 h, compared with vehicle, Figure 4c)?
Answer: modest effect in repressing LN229 cell viability

Question: For DARSGKSSLIHRFLTGSYQ [PP2], which “Disruption of the interaction between PIKE-A and Akt (ELISA, RLU)” value (PIKE-A/Akt interaction [12]) is on record?
Answer: failed to block the PIKE-A/Akt interaction

Question: What about the “Inhibition of the PIKE-A/Akt interaction, GST pull-down” value (PIKE-A/Akt interaction [2]; peptide up to 10 μM, Figure 2f) of the same molecule?
Answer: did not demonstrate an inhibitory effect

Question: TGSYQ [sp6] was tested. Which “Disruption of the interaction between PIKE-A and Akt (ELISA, RLU)” value (PIKE-A/Akt interaction [12]) did it give?
Answer: failed to block the PIKE-A/Akt interaction

Question: What about the “Cell viability (MTT)” value (LN-Z308 cells [4]; [14]) of the same molecule?
Answer: selectively decreased LN-Z308 cell viability

Question: What about the Invasive activity (LN-Z308 cells [6]) of the same molecule?
Answer: did not significantly affect

Question: And the “Interaction between a fragment of PIKE-A (1–356 a.a.) and Akt” value (PIKE-A/Akt interaction [8])?
Answer: decreased the interaction

Question: And the “Cell viability (MTT)” value (LN229 cells [9]; [14])?
Answer: not in LN229 cells

Question: And the Invasive activity (LN229 cells [11])?
Answer: did not significantly affect

Source: paper PMC3808079 (Oncogene, 2012)
